In ChEMBL document CHEMBL1146554, “Antioxidative meroterpenoids from the brown alga Cystoseira crinita” (J Nat Prod, 2003):
Values after ≈ are worked out from the molar mass of the structure shown. Active and inactive are the calls of the source. The rule behind the calls is not given here.

Tests used:
[1] = tested on: Radical scavenging activity; assay: Antioxidant activity assessed as DPPH radical scavenging activity at 6 uM after 30 mins; assay type: functional
How it was run: (§1)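 Samples in EtOH (100 µL) mixed with 25 µL of 1 mM DPPH in EtOH plus 75 µL EtOH, then shaken briefly. Kept 30 min at room temperature in the dark. Absorbance read at 517 nm. % scavenging calculated against control, with blank and sample-blank corrections.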

[2] = tested on: Radical scavenging activity; assay: Antioxidant activity assessed as DPPH radical scavenging activity at 23 uM after 30 mins; assay type: functional; how it was run: as §1
[3] = tested on: Radical scavenging activity; assay: Antioxidant activity assessed as DPPH radical scavenging activity at 58 uM after 30 mins; assay type: functional; how it was run: as §1
[4] = tested on: Radical scavenging activity; assay: Antioxidant activity assessed as DPPH radical scavenging activity at 115 uM after 30 mins; assay type: functional; how it was run: as §1
[5] = tested on: Radical scavenging activity; assay: Antioxidant activity assessed as DPPH radical scavenging activity at 230 uM after 30 mins; assay type: functional; how it was run: as §1
[6] = ABTS radical scavenging activity assessed as trolox equivalents by TEAC assay; assay type: physicochemical
How it was run: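 ABTS radical cation made by passing ABTS in PBS through manganese dioxide, then filtered (0.2 µm). Diluted in 5 mM PBS pH 7.4 to A734 0.700 and preincubated 2 h at room temperature. 1 mL radical mixed with 200 µL ethanolic sample, vortexed 30 s, centrifuged. A734 of lower phase read exactly 2 min after mixing. PBS and ethanol blanks included. Trolox standards used; value is mM Trolox equivalent to 1.0 mM compound.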

[7] = Superoxide radical scavenging activity assessed as trolox equivalents by photochemiluminescence assay
How it was run: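 Photochemiluminescence with luminol acting as photosensitizer and detection reagent, generating superoxide. Mix of 2.29 mL reagent 1 (solvent/diluent), 200 µL buffer reagent, 25 µL photosensitizer and 10 µL sample in ethanol or Trolox standard in water. Antioxidant capacity taken from the integral under the curve and expressed as Trolox equivalents.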

[8] = Antioxidant activity assessed as inhibition of FeSO4-induced lipid peroxidation at 8 uM by TBARS assay; assay type: functional
How it was run: (§2)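 Linolenic acid methyl ester oxidized under FeSO4 catalysis in 50 mM phosphate buffer pH 7.2 at 50 °C. BHT in ethanol added to stop further oxidation. TBARS developed with trichloroacetic and thiobarbituric acid, 60 °C for 30 min. Read A532 minus A600 background. % inhibition calculated versus uninhibited control, with blank and sample-blank corrections.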

[9] = Antioxidant activity assessed as inhibition of FeSO4-induced lipid peroxidation at 16 uM by TBARS assay; assay type: functional; how it was run: as §2
[10] = Antioxidant activity assessed as inhibition of FeSO4-induced lipid peroxidation at 33 uM by TBARS assay; assay type: functional; how it was run: as §2
[11] = Antioxidant activity assessed as inhibition of FeSO4-induced lipid peroxidation at 82 uM by TBARS assay; assay type: functional; how it was run: as §2
[12] = Antioxidant activity assessed as inhibition of FeSO4-induced lipid peroxidation at 164 uM by TBARS assay; assay type: functional; how it was run: as §2
[13] = Cytotoxicity against human HM02 cells; assay type: functional
How it was run: (§3)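 Cytotoxicity tested on HM02 gastric adenocarcinoma, HepG2 hepatocellular carcinoma and MCF7 breast adenocarcinoma lines following NCI standards.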

[14] = tested on: HepG2; assay: Cytotoxicity against human HepG2 cells; assay type: functional; how it was run: as §3
[15] = tested on: MCF7; assay: Cytotoxicity against human MCF7 cells; assay type: functional; how it was run: as §3
[16] = tested on: Priestia megaterium; assay: Antimicrobial activity against Bacillus megaterium at 50 ug/disk by agar diffusion assay; assay type: functional, organism-based
How it was run: (§4)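 Agar diffusion assay with discs loaded at 50 µg/disk, run against the bacteria, fungi and the green microalga Chlorella fusca.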

[17] = tested on: Escherichia coli; assay: Antimicrobial activity against Escherichia coli at 50 ug/disk by agar diffusion assay; assay type: functional, organism-based; how it was run: as §4
[18] = tested on: Microbotryum violaceum; assay: Antimicrobial activity against Microbotryum violaceum at 50 ug/disk by agar diffusion assay; assay type: functional, organism-based; how it was run: as §4
[19] = tested on: Aspergillus pseudoglaucus; assay: Antimicrobial activity against Eurotium repens at 50 ug/disk by agar diffusion assay; assay type: functional, organism-based; how it was run: as §4
[20] = tested on: Mycotypha microspora; assay: Antimicrobial activity against Mycotypha microspora at 50 ug/disk by agar diffusion assay; assay type: functional, organism-based; how it was run: as §4
[21] = tested on: [Chlorella] fusca; assay: Antimicrobial activity against 'Chlorella' fusca at 50 ug/disk by agar diffusion assay; assay type: functional, organism-based; conditions: Scenedesmus fuscus; how it was run: as §4
[22] = tested on: Radical scavenging activity; assay: Antioxidant activity assessed as DPPH radical scavenging activity at 12 uM after 30 mins; assay type: functional; how it was run: as §1

Row | Activity [6] | Structure (SMILES) | Activity [1] | Activity [2] | Activity [3] | Activity [4] | Activity [5] | Activity [7] | inhibition [8] | inhibition [9] | inhibition [10] | inhibition [11] | inhibition [12] | Activity [16] | Activity [17] | Activity [18] | Activity [19] | Activity [20] | Activity [21] | Activity [22] | other results
1 | – | CC(C)=CCC/C(C)=C\C(=O)C/C(C)=C/Cc1cc(O)cc(C)c1O | 2.6% | 17.7% | 50.2% | 92.1% | 92.5% | – | 13.2% | 19.9% | 28.8% | 52.9% | 66.5% | – | – | – | – | – | – | 5.9% | –
2 | – | Cc1cc(C(C)(C)C)c(O)c(C(C)(C)C)c1 | 1.2% | 5.6% | 11.8% | 22% | 35.6% | – | 23.1% | 35.4% | 49.1% | 63.3% | 69.3% | – | – | – | – | – | – | 2.9% | –
3 | 0.3 mmol/L | CC1=CC(=O)C=C(C/C=C(\C)CC(=O)/C=C(/C)CC/C=C(\C)Cc2cc(C)co2)C1=O | 1.1% | 5.5% | 12.2% | 22.8% | 38.6% | 1.41 mmol/L | 11.1% | 16.1% | 24.4% | 38.7% | 54.4% | inactive | inactive | inactive | inactive | inactive | inactive | 1.8% | –
4 | – | CC1=CC(=O)C=C(C/C=C(\C)CC(=O)/C=C(\C)CC/C=C(\C)Cc2cc(C)co2)C1=O | 1% | 2.9% | 8.1% | 16% | 29% | – | 7.6% | 14.2% | 20.2% | 31.4% | 43.3% | – | – | – | – | – | – | 2.2% | –
5 | – | CC(C)=CC(O)C/C(C)=C/CC/C(C)=C\C(=O)C/C(C)=C/Cc1cc(O)cc(C)c1O (configuration not stated) | 5.8% | 17.1% | 55.2% | 95.5% | 95.5% | – | 4.9% | 10.4% | 19.2% | 60.4% | 70.3% | inactive | inactive | inactive | inactive | inactive | inactive | 9.7% | –
6 | 0.14 mmol/L | CC(C)=CCC/C(C)=C/CC/C(C)=C\C(=O)C/C(C)=C/Cc1cc(O)cc(C)c1O | 6.9% | 25.5% | 67.2% | 95.4% | 95.4% | 1.35 mmol/L | 10.7% | 12.1% | 28.6% | 66.8% | 71.8% | inactive | inactive | inactive | inactive | inactive | inactive | 11.8% | –
7 | – | CC(C)=CC(O)C/C(C)=C/CC/C(C)=C/C(=O)C/C(C)=C/Cc1cc(O)cc(C)c1O (configuration not stated) | 4.6% | 18.1% | 49.2% | 93.2% | 96.1% | – | 7.8% | 11.7% | 17.6% | 55.4% | 68.9% | inactive | inactive | inactive | inactive | inactive | inactive | 7.4% | –
8 | 0.37 mmol/L | CC(C)=CC(=O)C/C(C)=C/CC/C(C)=C/C(=O)C/C(C)=C/Cc1cc(O)cc(C)c1O | 7.6% | 29.1% | 80.8% | 95.7% | 95.5% | 1.39 mmol/L | 13.6% | 20.3% | 39.9% | 70.1% | 72.2% | inactive | inactive | inactive | inactive | inactive | inactive | 14.3% | –
9 | – | CC(C)=CCC/C(C)=C/CC/C(C)=C/C(=O)C/C(C)=C/Cc1cc(O)cc(C)c1O | 6% | 24.4% | 67.4% | 95% | 94.4% | – | 13.3% | 17% | 24.3% | 61.7% | 70.8% | inactive | inactive | inactive | inactive | inactive | inactive | 8.6% | –
10 | – | CC(C)=CCC/C(C)=C/C(=O)C/C(C)=C/Cc1cc(O)cc(C)c1O | 2.6% | 11.2% | 29.8% | 59.1% | 94.1% | – | 9.2% | 19.8% | 22.2% | 43.1% | 66.8% | inactive | inactive | inactive | inactive | inactive | inactive | 3.7% | –
11 | 0.63 mmol/L | Cc1c(C)c2c(c(C)c1O)CC[C@@](C)(CCC[C@H](C)CCC[C@H](C)CCCC(C)C)O2 [ALPHA-TOCOPHEROL] | 8.2% | 33.9% | 88.1% | 94.9% | 95.2% | 1.26 mmol/L | 13.1% | 32.1% | 67.6% | 71.2% | 72.7% | – | – | – | – | – | – | 16.3% | –

Row | Structure (SMILES) | Activity [6] | Activity [1] | Activity [2] | Activity [3] | Activity [4] | Activity [5] | Activity [7] | inhibition [8] | inhibition [9] | inhibition [10] | inhibition [11] | inhibition [12] | Activity [16] | Activity [17] | Activity [18] | Activity [19] | Activity [20] | Activity [21] | Activity [22] | other results
12 | C/C(=C/C(=O)C/C(C)=C/Cc1cc(O)cc(C)c1O)CC/C=C(\C)Cc1cc(C)co1 | 0.28 mmol/L | 5.9% | 22.1% | 56.7% | 95.7% | 95.8% | 0.79 mmol/L | 16.4% | 25.2% | 38.9% | 66.6% | 74.6% | inactive | inactive | inactive | inactive | inactive | inactive | 11% | GI50 [13]: 0.9 µg/mL (≈ 2.13 µM); LC50 [13]: 4.6 µg/mL (≈ 10.9 µM); TGI [13]: 2 µg/mL (≈ 4.73 µM); GI50 [14]: 1.7 µg/mL (≈ 4.02 µM); LC50 [14]: > 10 µg/mL; TGI [14]: 5 µg/mL (≈ 11.8 µM); GI50 [15]: 0.9 µg/mL (≈ 2.13 µM); LC50 [15]: 3.6 µg/mL (≈ 8.52 µM); TGI [15]: 1.7 µg/mL (≈ 4.02 µM)
13 | C/C(=C\C(=O)C/C(C)=C/Cc1cc(O)cc(C)c1O)CC/C=C(\C)Cc1cc(C)co1 | 0.08 mmol/L | 8% | 24.9% | 65.4% | 95.2% | 95.4% | 1.06 mmol/L | 15.1% | 25.8% | 41.2% | 69.3% | 74.9% | inactive | inactive | inactive | inactive | inactive | inactive | 12.5% | GI50 [13]: 0.3 µg/mL (≈ 0.71 µM); LC50 [13]: 3.4 µg/mL (≈ 8.05 µM); TGI [13]: 0.6 µg/mL (≈ 1.42 µM); GI50 [14]: 1.8 µg/mL (≈ 4.26 µM); LC50 [14]: > 10 µg/mL; TGI [14]: 4 µg/mL (≈ 9.47 µM); GI50 [15]: 1.3 µg/mL (≈ 3.08 µM); LC50 [15]: 3.7 µg/mL (≈ 8.76 µM); TGI [15]: 2.1 µg/mL (≈ 4.97 µM)
